TDP2 inh: TDP2 (human) inhibition, absorbance primary screen; recombinant TDP2, T5PNP hydrolysis, p-nitrophenol absorbance 415 nm; AID 720702; O95551; inhibition, % at 12.8 µM; 0.34% of 370,000 active;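 active means inhibition above the mean of all tested compounds plus 3 SD, set per campaign, cut at about 25% in these data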
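Evaluation: % inhibition relative to enzyme-containing and enzyme-free wells. Material: recombinant human TDP2. Benchmarks: enzyme-free and DMSO wells. Timing: enzyme reaction with compound for 2 h at 37 °C. Compound dosing: 12.8 µM only. Measured by: p-Nitrophenol epi absorbance. Reagent: T5PNP substrate at 5 mM, a TopII-DNA adduct mimic. Replication: single well per compound.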
LEDGF integ inh: blocks HIV-1 LEDGF/p75-dependent DNA integration | AID 743269 | TR-FRET IN-LEDGF/p75 DNA integration, Eu/Cy5 | 0.64% of 370,000 active | inhibition, % at 3.7 µM;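 active means inhibition above the screen-wide mean plus 3 SD, cut at about 13% in these data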;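 further: signal is the Cy5 over europium emission ratio at 671 and 618 nm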
PRMT1 inh: inhibitors of human PRMT1. Q99873. recombinant PRMT1, activity-based probe fluorescence polarization. inhibition, % at 2.79 µM. 1.3% of 370,000 active;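 active means inhibition above about 21% made by adding two undisclosed values, limit read from the data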
SIAE inh: inhibitors of human sialic acid acetylesterase SIAE | 0.69% of 370,000 active | SIAE FP-Rh probe binding, fluorescence polarization | inhibition, % at 9.66 µM | Q9HAT2;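 active means inhibition above a cutoff: mean of compounds within the control limits plus 3 SD of those, cut at about 17% in these data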
Target sequence (Q9HAT2 whole entry, looked up): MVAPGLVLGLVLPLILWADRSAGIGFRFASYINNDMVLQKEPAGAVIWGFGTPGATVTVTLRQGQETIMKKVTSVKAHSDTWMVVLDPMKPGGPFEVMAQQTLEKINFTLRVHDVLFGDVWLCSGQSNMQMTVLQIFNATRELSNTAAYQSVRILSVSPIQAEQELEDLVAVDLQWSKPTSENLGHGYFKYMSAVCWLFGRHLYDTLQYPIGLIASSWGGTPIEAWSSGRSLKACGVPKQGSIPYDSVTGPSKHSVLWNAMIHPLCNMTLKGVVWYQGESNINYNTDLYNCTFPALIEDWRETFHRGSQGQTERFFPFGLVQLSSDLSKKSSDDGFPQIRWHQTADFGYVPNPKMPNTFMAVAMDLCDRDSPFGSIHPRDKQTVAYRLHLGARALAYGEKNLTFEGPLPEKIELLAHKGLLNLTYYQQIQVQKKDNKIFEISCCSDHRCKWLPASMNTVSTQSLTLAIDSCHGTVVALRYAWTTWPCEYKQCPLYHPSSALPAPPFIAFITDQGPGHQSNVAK
MBD2 inh: inhibitors of human MBD2 binding to methylated oligonucleotide; Q9UBB5; TR-FRET; inhibition, % at 4.4 µM; 0.31% of 370,000 active; AID 686964; in the data active means inhibition above about 13%
UHRF1 MBD2 ctr: blocks human UHRF1 binding to methylated DNA; Q96T88; UHRF1 binding to methylated oligo, TR-FRET; inhibition, % at 4.4 µM; 0.75% of 370,000 active; AID 687016; in the data active means inhibition above about 21%;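 further: UHRF1 SRA domain binding a hemimethylated CpG hairpin DNA probe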
TDP2 inh conf: confirmation of human TDP2 inhibitors; recombinant human TDP2, absorbance read-out; 22% of 1,100 active; shares compounds with TDP2 inh; inhibition, % at 12.8 µM; in the data active means inhibition above about 25%
Each line names hits and unclear results; the compound was inactive in the other large screens (follow-up assays come after a bar, where shown); ! = repeats disagree. A selection: hits, their analogues and other compounds. The true share with any hit is near 3.3%.

c1nc(NC[C@@H]2CCCO2)c2cc(-c3ccc4c(c3)OCO4)ccc2n1	none
Cc1ccc(-n2nc(C)c3c2OC(N)=C(C#N)C3c2ccc(F)cc2)cc1 (stereo not drawn)	TDP2 inh 49 | TDP2 inh conf inactive
CC(C)(C)C(=O)Nc1c2c(nn1-c1cccc(Cl)c1)CS(=O)(=O)C2	none
Cc1nn(-c2cccc(Cl)c2)c2c1C(c1cccnc1)C(C#N)=C(N)O2 (stereo not drawn)	TDP2 inh 60 | TDP2 inh conf inactive
c1cncc(CSc2nnc3ccc(-c4ccco4)nn23)c1	TDP2 inh 28 | TDP2 inh conf inactive
CCOc1ccc2nc(SCC(=O)NC(=O)NCc3ccco3)sc2c1	none
CC(C(=O)NC1C=CS(=O)(=O)C1)N1C(=O)/C(=C/c2cccc(Cl)c2)SC1=S (stereo not drawn)	TDP2 inh 27 | TDP2 inh conf inactive
O=C(NC1CCCC1)C1CCN(C(=O)c2cc(Cl)ccc2Cl)CC1	TDP2 inh 26 | TDP2 inh conf inactive
CCOC(=O)c1cccc(NC(=O)CN(C)S(=O)(=O)c2ccc(F)cc2)c1	none
COc1ccc(NC(=S)NCc2ccccc2)c(OC)c1	none
Cc1ccc2c(c1)C1CS(=O)(=O)N(C3CCCC3)CN1C2 (stereo not drawn)	none
C=CCOC(=O)C1=C[C@H](c2csc3ccccc23)C[C@H](OCCCCO)O1	none
CS(=O)(=O)Nc1ccc(-c2cn3cccnc3n2)cc1	TDP2 inh 26 | TDP2 inh conf inactive
CO/N=C/C(=N\Nc1ccccc1)C(=O)c1ccccc1	none
COc1ccc(C)cc1NC(=O)C(NCC(O)c1ccccc1)c1ccccc1 (stereo not drawn)	TDP2 inh 26 | TDP2 inh conf inactive
O=C1C(Cl)=C(NCc2ccco2)C(=O)c2ccccc21	TDP2 inh 35 | TDP2 inh conf inactive
CCN1C(=O)c2cccc3c(Cl)ccc(c23)C1=O	none
CCN(CC)C(=O)[C@H]1C[C@H](CC(=O)NCCCN(C)C)C(=O)N2CCc3c([nH]c4cc(CCC(=O)N(C)C)ccc34)[C@]12C	none
COc1cc(CNCc2ccc(Br)cc2)cc(OC)c1	TDP2 inh 25 | TDP2 inh conf inactive
CC(=O)c1ccc(NC(=O)c2ccc3nc(C)sc3c2)cc1	none
COC(=O)C1=CN(Cc2ccccc2)C=C(C(=O)OC)C1c1ccc(OC)c(OC)c1	TDP2 inh 26 | TDP2 inh conf inactive
NC(=O)c1c(NC(=O)CSc2nnc(Cc3ccccc3)n2Cc2ccco2)sc2c1CCC2	none
COC(=O)/C=C1/SC(=NC(=O)c2ccc(Cl)cc2)NC1=O	TDP2 inh 25 | TDP2 inh conf inactive
CC(C)CNC(=O)OCc1cn(Cc2ccc(C(F)(F)F)cc2)nn1	none
COc1cc(NCCCNC(C)C)c2nccc(C)c2c1	TDP2 inh 28 | TDP2 inh conf 28
Cc1nn(C(C)C(=O)NCc2ccco2)c(=O)c2nn(-c3ccccc3)c(C)c12 (stereo not drawn)	TDP2 inh 28 | TDP2 inh conf inactive
CN(CCO)C1CN(Cc2cn(Cc3ccccc3C(F)(F)F)nn2)S(=O)(=O)C1 (stereo not drawn)	none
CCCC(=O)Nc1cc(OC)c(NC(=S)Nc2ccc(CC)cc2)cc1OC	TDP2 inh 26 | TDP2 inh conf inactive
CCN1CCN(C(C)C(=O)NC2CCCCC2)CC1 (stereo not drawn)	TDP2 inh 27 | TDP2 inh conf inactive
Cc1c(NC(=O)CN2CC(C)OC(C)C2)c(=O)n(-c2ccccc2)n1C (stereo not drawn)	TDP2 inh 29! | TDP2 inh conf inactive
Cc1ccc(NC(=S)NCCSc2ccc(Cl)cc2)cc1	none
O=C(O)c1cccc(NS(=O)(=O)c2ccc(-c3ccc(S(=O)(=O)Nc4cccc(C(=O)O)c4)cc3)cc2)c1	none
COc1cccc(NC(=O)c2cccc(C(=O)Nc3cccc(OC)c3)n2)c1	TDP2 inh 25 | TDP2 inh conf inactive
O=C(O)C(Cc1c[nH]c2ccccc12)NS(=O)(=O)c1ccc(F)cc1 (stereo not drawn)	TDP2 inh 28 | TDP2 inh conf inactive
COC(=O)CCC(=O)OC1(C)C(=O)C=C2C=C(C3CC3)N(C3CCCCC3)C=C2C1=O (stereo not drawn)	TDP2 inh 29 | TDP2 inh conf inactive
O=C(COc1ccccc1)Nc1nc(-c2cccnc2)cs1	none
Cc1nn(-c2ccccc2)c2c1C(c1ccc([N+](=O)[O-])cc1)C(C#N)=C(N)O2 (stereo not drawn)	TDP2 inh 62 | TDP2 inh conf inactive
Cc1ccc(C(=O)N/N=C/c2ccc(-c3ccc(Br)cc3[N+](=O)[O-])o2)o1	TDP2 inh 27 | TDP2 inh conf inactive
COC(=O)CCC(=O)OC1(C)C(=O)C=C2C=C(C3CC3)N(CC3CC3)C=C2C1=O (stereo not drawn)	TDP2 inh 28 | TDP2 inh conf inactive
O=c1cc(O)n(-c2ccccc2F)c(=S)[nH]1	none
COC(=O)CCC(=O)OC1(C)C(=O)C=C2C=C(C3CC3)N(Cc3ccccc3)C=C2C1=O (stereo not drawn)	TDP2 inh 26 | TDP2 inh conf inactive
CCC[C@H]1[C@@H](OC(=O)NCc2ccc(OC)c(OC)c2)CC[C@@]23CCCN2C(=O)CCC[C@@H]13	none
CCOC(=O)c1nn(-c2ccc(OC)cc2)c(=O)c2c(N)scc12	none
CC(=O)NC1C(=O)N(CCN2CCOCC2)c2ccc(F)cc21 (stereo not drawn)	TDP2 inh 32 | TDP2 inh conf 31
CCOC(=O)[C@@]12CCCC=C1N(CCc1ccc(Cl)cc1)C(=O)[C@H]2CC(=O)N1CCC(c2ccccc2)CC1	none
CCCC1=[N+](CC(=O)c2ccc(Br)cc2)CCn2cccc21	TDP2 inh 30 | TDP2 inh conf inactive
CCOC(=O)[C@]12CCCCC/C=C\1N(CCc1ccc(Cl)cc1)C(=O)[C@H]2CC(=O)NCCC(C)C	none
CC1(C)Cc2ccccc2C2=NNC(=O)C2=N1	TDP2 inh 28 | TDP2 inh conf 34
COC(=O)[C@@]12CCCCC3=C1N(CCC3)C(=O)[C@H]2CC(=O)NCc1cccs1	none
O=C(Nc1ccc(-c2csc(Nc3ccc(Cl)cc3)n2)cc1)c1cc([N+](=O)[O-])cc(C(F)(F)F)c1	none

High-throughput results (PubChem BioAssay)
